High-throughput results as filed in PubChem.
A selection: hits, their analogues and other compounds. The true share with any hit is near 0.79%.
bIAP inhibitor: intestinal alkaline phosphatase (bovine) inhibition; inhibition, % at 20 µM; purified bovine IAP, CDP-star luminescence, 30 min; 190,000 tested, under 10 active; AID 1019;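 active means over 50% inhibition of intestinal alkaline phosphatase at 20 µM in the single-dose screen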
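Incubation: 30 min reaction at room temperature / Material: purified bovine intestinal alkaline phosphatase (IAP) enzyme / Input: enzyme at 1/65,000,000 dilution / Dosing: 20 µM single dose / Signal: CDP-star luminescence signal / Reagent: CDP-star chemiluminescent phosphatase substrate, 30 µM final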
mIAP block: mouse IAP inhibition; 0.2% of 330,000 active; inhibition, % at 10 µM; AID 2806; purified mouse IAP, CDP-Star luminescence, 30 min;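 active means inhibition of at least 40% at 10 µM in the primary screen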;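 further: plate controls were DMSO with enzyme for no effect and no enzyme wells for full effect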
bIAP act: increases bovine intestinal alkaline phosphatase activity | purified bovine IAP, CDP-star luminescence, 30 min; hits give high values; fold of DMSO-control signal, blank-subtracted | activation factor at 20 µM | 0.17% of 200,000 active | AID 1016;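 active means activation factor of 2 or more at 20 µM, a signal rise over negative controls twice the positive control's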
hIAP act: increases human intestinal alkaline phosphatase activity | AID 2524 | activation factor at 10 µM | 0.16% of 330,000 active | P09923 | purified human IAP, CDP-Star luminescence, 30 min; hits give high values; 1 = vehicle-only enzyme, 0 = enzyme-free background;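 active means activation factor of the enzyme at least 2-fold when tested at 20 µM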
Target sequence (P09923 whole entry, looked up): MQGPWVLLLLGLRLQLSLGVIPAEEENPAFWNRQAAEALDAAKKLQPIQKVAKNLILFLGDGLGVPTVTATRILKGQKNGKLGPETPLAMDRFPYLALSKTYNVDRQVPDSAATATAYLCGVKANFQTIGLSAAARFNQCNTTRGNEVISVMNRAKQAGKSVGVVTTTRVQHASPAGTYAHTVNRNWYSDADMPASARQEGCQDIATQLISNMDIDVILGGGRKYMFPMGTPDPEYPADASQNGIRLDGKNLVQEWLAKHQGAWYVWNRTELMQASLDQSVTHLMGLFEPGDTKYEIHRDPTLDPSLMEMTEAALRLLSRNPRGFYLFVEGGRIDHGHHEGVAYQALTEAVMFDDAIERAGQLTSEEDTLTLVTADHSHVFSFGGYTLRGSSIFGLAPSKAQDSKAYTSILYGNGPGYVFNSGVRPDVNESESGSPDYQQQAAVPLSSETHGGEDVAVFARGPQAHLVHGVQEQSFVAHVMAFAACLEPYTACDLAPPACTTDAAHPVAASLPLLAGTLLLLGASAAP
hIAP block: blocks human intestinal alkaline phosphatase | purified IAP, CDP-Star luminescence, 30 min | inhibition, % at 10 µM | 0.12% of 330,000 active;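 active means inhibition reaching a set limit with compound at 10 µM in the primary screen, cut at about 35% in these data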;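 further: plate controls were DMSO wells with enzyme for no effect and no-enzyme buffer wells for full effect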
mIAP act: mouse IAP activation | muIAP, CDP-Star luminescence, 30 min; hits give high values; 1 = vehicle-only enzyme signal, 0 = enzyme-free wells | activation factor at 10 µM | 0.24% of 330,000 active | AID 2805;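 active means activation factor of at least 2 at 20 µM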
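Assay system: mouse IAP enzyme; Reagent: CDP-Star chemiluminescent phosphatase substrate; Compound: DMSO-dissolved test compounds; Incubation: 30 min, room temperature; Technique: luminescence from enzymatic CDP-Star hydrolysis; Controls: DMSO-only wells and no-enzyme negative control.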
Starred values were filed as active, the others as inactive.

Screening COc1cc(/C=C2\SC(=S)N(Nc3ccccc3)C2=O)cc(OC)c1OC returned bIAP inhibitor 7, mIAP block 40*, bIAP act 0.9, hIAP act 0.95, hIAP block 5 and mIAP act 0.6.
For O=C(Nc1ccccc1)Nc1ccc(S(=O)(=O)N2CCCCC2)cc1 the results were bIAP inhibitor 17, mIAP block -140, bIAP act 0.8, hIAP act 0.94, hIAP block 6 and mIAP act 2.4*.
O=c1[nH]c(COc2ccc(Cl)cc2Br)nc2ccccc12 was read as mIAP block 3, hIAP act 0.86, hIAP block 14 and mIAP act 0.97.
Screening CCOc1ccc(S(=O)(=O)NN)cc1 returned bIAP inhibitor -99, mIAP block -4, bIAP act 2*, hIAP act 1.1, hIAP block -9 and mIAP act 1.
For CCOC(=O)c1c(C)n(-c2ccc(C)cc2)c2ccc(OCC(O)CNCCCO)cc12 (stereo not given) the results were bIAP inhibitor -99, mIAP block 0, bIAP act 2*, hIAP act 1, hIAP block -2 and mIAP act 1.
For CC(=O)c1cccc(NC(=O)C2CCCN(S(=O)(=O)c3ccc(F)cc3)C2)c1 (stereo not given) the results were bIAP inhibitor 13, mIAP block -3, bIAP act 0.9, hIAP act 1.1, hIAP block -14 and mIAP act 1.
Fc1cccc(NC(=S)NCc2ccccc2Cl)c1 was read as mIAP block -203, hIAP act 0.96, hIAP block 4 and mIAP act 3*.
For Cn1ncc([N+](=O)[O-])c1C(=O)N1CCCCCC1 the results were mIAP block -4, hIAP act 1.2, hIAP block -16 and mIAP act 1.
Screening Cc1ccc(NC(=S)NC2CCSc3ccccc32)cc1 (stereo not given) returned mIAP block -269, hIAP act 1.3, hIAP block -33 and mIAP act 3.7*.
For CCC(C)C(NC(=O)C1CCC(C)CC1)C(=O)NC1CCN(Cc2ccccc2)CC1 (stereo not given) the results were bIAP inhibitor 8 and bIAP act 0.9.
Screening O=c1c2ccccc2nc(N/N=C/c2ccc(O)cc2)n1O returned bIAP inhibitor -15, mIAP block 14, bIAP act 1.2, hIAP act 1, hIAP block -4 and mIAP act 0.86.
Fc1cc(Br)ccc1NC(=S)NCCc1ccccc1 was read as bIAP inhibitor 8, mIAP block -119, bIAP act 0.9, hIAP act 1.1, hIAP block -8 and mIAP act 2.2*.
`O=C1CC(c2ccccc2)n2nc(NC(=O)c3ccccc3)nc2N1` (stereo not given) gave bIAP inhibitor 6, mIAP block 3, bIAP act 0.9, hIAP act 0.96, hIAP block 4 and mIAP act 0.97.
COc1ccc(NC(=O)Nc2ccc3c(c2)C(=O)N([C@H](C)CO)C[C@H](C)[C@@H](CN(C)S(=O)(=O)c2ccc(OC)cc2)O3)cc1 was read as mIAP block -155, hIAP act 0.98, hIAP block 2 and mIAP act 2.6*.
For CCN(CC)S(=O)(=O)c1ccc(C)c(NC(=S)NC2CCCCC2)c1 the results were mIAP block -104, hIAP act 1, hIAP block -3 and mIAP act 2*.
`N#CCC(=O)Nc1ccc(C(=O)NNC(=S)NC2CCCCC2)cc1` gave mIAP block -2, hIAP act 1.8, hIAP block -76 and mIAP act 1.
`CC(C)NC(=O)N(C)C[C@H]1Oc2ccc(NC(=O)Nc3ccc(C(F)(F)F)cc3)cc2C(=O)N([C@H](C)CO)C[C@@H]1C` gave mIAP block -139, hIAP act 1.1, hIAP block -7 and mIAP act 2.4*.
For CCOC(=O)C1(CC2CCCCO2)CCN(C(=O)Nc2cccc(SC)c2)CC1 (stereo not given) the results were bIAP inhibitor -18, mIAP block -141, bIAP act 1.2, hIAP act 1.4, hIAP block -45 and mIAP act 2.4*.
`CCOc1ccc(NS(=O)(=O)c2ccc(NS(=O)(=O)c3ccc(SC)cc3)cc2)cc1` gave bIAP inhibitor 14, mIAP block 11, bIAP act 0.9, hIAP act 0.99, hIAP block 0 and mIAP act 0.89.
Screening O=C(COC(=O)Cc1n[nH]c(=O)c2ccccc12)NNC(=O)c1ccc(Br)cc1 returned mIAP block 10, hIAP act 0.92, hIAP block 8 and mIAP act 0.9.
For CCCCSCCCNC(=O)Nc1ccc(C)c(C)c1 the results were bIAP inhibitor -3, mIAP block -173, bIAP act 1, hIAP act 1.3, hIAP block -28 and mIAP act 2.7*.
Cc1nn(C)c(C(=O)NC(=S)Nc2ccccc2Br)c1Cl was read as mIAP block 5, hIAP act 0.85, hIAP block 15 and mIAP act 0.95.
Screening O=c1[nH]c2cc(Cl)c([N+](=O)[O-])nc2[nH]1 returned bIAP inhibitor 38, mIAP block 54*, bIAP act 0.6, hIAP act 0.87, hIAP block 13 and mIAP act 0.47.
COc1ccc(Cl)cc1NC(=O)CN1CCC(n2nnc3cc(C)ccc32)CC1 was read as bIAP inhibitor -435, mIAP block -15, bIAP act 5.3*, hIAP act 0.91, hIAP block 9 and mIAP act 1.2.
For Cc1ccccc1N1CCN(C2CCCN(C(=O)c3ccsc3)C2)CC1 (stereo not given) the results were mIAP block -4, hIAP act 1, hIAP block -4 and mIAP act 1.
For CCN(C[C@H]1N[C@@](CC)(C(=O)OC)[C@H]2C(=O)N(C)C(=O)[C@@H]12)C(=O)COc1ccccc1 the results were mIAP block 0, hIAP act 1.2, hIAP block -15 and mIAP act 0.99.
Screening Cc1cc(C)c(NC(=O)Cn2nnc(C(=O)NCc3ccc4c(c3)OCO4)c2N)c(C)c1 returned mIAP block 2, hIAP act 0.93, hIAP block 7 and mIAP act 0.98.
For CCOc1ccccc1NC(=O)Cc1coc2ccc(C)cc12 the results were bIAP inhibitor 24, mIAP block -3, bIAP act 0.8, hIAP act 0.79, hIAP block 21 and mIAP act 1.
Screening CC(C)[C@H](NC(N)=O)C(=O)Nc1cccc(S(=O)(=O)NC2=NCCCCC2)c1 returned mIAP block -3, hIAP act 1, hIAP block -5 and mIAP act 1.
For Cc1ccc2nc(NCc3ccccc3)[nH]c2c1 the results were bIAP inhibitor -177 and bIAP act 2.8*.
